From ChEMBL document CHEMBL1156875, “Anti-influenza drug discovery: structure-activity relationship and mechanistic insight into novel angelicin derivatives” (J Med Chem, 2010)
Calls of active or inactive are those of the source. The calls are words filed in the database; no cut-off is given here.

How the values were obtained:
[1] = test system: Influenza B virus; experiment: Antiviral activity against human influenza B virus B/TW/99/07 in MDCK cells assessed as reduction of virus-induced cytopathic; format: functional, organism-based; details: B/TW/99/07, MDCK
In short: (§1)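 MDCK cells (1.1 × 10^5 cells/mL in DMEM + 10% FBS) grown 24-30 h at 37 C to about 90% confluency. Virus (100 TCID50) premixed with serially diluted compound, adsorbed 1 h at 37 C. Overlay of serum-free DMEM with trypsin 2.5 μg/mL and 0.1% DMSO, then 72 h at 37 C. Formaldehyde fixation, crystal violet stain, A570. IC50 = 50% CPE reduction versus virus control. Triplicate, at least two runs.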

[2] = test system: Influenza A virus; experiment: Antiviral activity against human influenza A virus A/WSN/33 (H1N1) in MDCK cells assessed as prevention of progeny formation after 4 to 8 hrs by time-of-addition study; format: functional, organism-based; details: A/WSN/1933(H1N1)
In short: (§2)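 MDCK (2.4 × 10^5 cells/well, six-well) infected at MOI 0.001 on ice for 1 h, washed, fresh medium set as 0 h pi. Compound at 1 μM present only during −1 to 0, 0-2, 2-4, 4-6 or 6-8 h, then washed off. Incubated in fresh medium to 12 h pi; supernatant virus yield titrated by plaque assay.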

[3] = test system: Influenza A virus; experiment: Antiviral activity against human influenza A virus A/WSN/33 (H1N1) in MDCK cells assessed as reduction of M1 protein by immunofluorescence microscopic analysis; format: functional, organism-based; details: A/WSN/1933(H1N1)
In short: (§3)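 Influenza-infected MDCK cells examined by immunofluorescence microscopy with anti-dsRNA, anti-NP and anti-M1 antibodies to visualise viral RNA and proteins.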

[4] = test system: Influenza A virus; experiment: Antiviral activity against human influenza A virus A/WSN/33 (H1N1) in MDCK cells assessed as reduction of plaque formation at 20 nM; format: functional, A/WSN/1933(H1N1); design: scale not given: the % may be the effect or the level left
In short: (§4)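 Six-well MDCK monolayers (5.5 × 10^5 cells/well, overnight) infected with about 125 PFU/well of A/WSN/33 with or without compound, adsorbed 1 h at 37 C, then washed with HBSS. Agarose 0.3% overlay in trypsin-containing serum-free medium carrying the same compound level, 48 h at 37 C, 5% CO2. Fixed, crystal violet stained, plaques counted relative to virus control.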

[5] = test system: Influenza A virus; experiment: Antiviral activity against human influenza A virus A/WSN/33 (H1N1) in MDCK cells assessed as reduction of plaque formation at 100 nM; format: functional, organism-based; details: A/WSN/1933(H1N1); in short: as §4
[6] = test system: Influenza A virus; experiment: Antiviral activity against human influenza A virus A/WSN/33 (H1N1) in MDCK cells assessed as reduction of NP protein by immunofluorescence microscopic analysis; format: functional, organism-based; details: A/WSN/1933(H1N1); in short: as §3
[7] = test system: Influenza B virus; experiment: Antiviral activity against human influenza B virus B/TW/710/05 in MDCK cells assessed as reduction of virus-induced cytopathic; format: functional, organism-based; details: B/TW/710/05, MDCK; in short: as §1
[8] = test system: Influenza A virus; experiment: Antiviral activity against human influenza A virus A/WSN/33 (H1N1) in MDCK cells assessed as reduction of dsRNA by immunofluorescence microscopic analysis; format: functional, organism-based; details: A/WSN/1933(H1N1); in short: as §3
[9] = test system: Influenza B virus; experiment: Antiviral activity against human influenza B virus B/TW/70325/05 in MDCK cells assessed as reduction of virus-induced cytopathic; format: functional, organism-based; details: B/TW/70325/05, MDCK; in short: as §1
[10] = test system: Influenza A virus; experiment: Antiviral activity against human influenza A virus A/TW/141/04 (H1N1) in MDCK cells assessed as reduction of virus-induced cytopathic effect; format: functional, organism-based; in short: as §1
[11] = test system: Influenza A virus; experiment: Antiviral activity against human influenza A virus A/WSN/33 (H1N1) in MDCK cells assessed as reduction of virus-induced cytopathic effect; format: functional, organism-based; details: A/WSN/1933(H1N1); in short: as §1
[12] = test system: Influenza A virus; experiment: Antiviral activity against human influenza A virus A/WSN/33 (H1N1) assessed as inhibition of guinea pig red blood cells at 25 uM by hemagglutinination inhibition assay; format: functional, organism-based; details: A/WSN/1933(H1N1)
In short: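 Hemagglutination inhibition format: A/WSN/33 attachment to guinea pig red blood cells tested with compound at 25 μM.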

[13] = test system: Influenza A virus; experiment: Antiviral activity against human influenza A virus A/WSN/33 (H1N1) in MDCK cells assessed as prevention of progeny formation up to 4 hrs by time-of-addition study; format: functional, organism-based; details: A/WSN/1933(H1N1); in short: as §2
[14] = test system: Influenza A virus; experiment: Antiviral activity against human influenza A virus A/TW/3446/04 (H3N2) in MDCK cells assessed as reduction of virus-induced cytopathic effect; format: functional, organism-based; in short: as §1
[15] = Cytotoxicity against MDCK cells after 72 hrs; format: cell-based, Canis lupus familiaris; details: dog
In short: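 Uninfected MDCK monolayers (seeded at 1.1 × 10^5 cells/mL, grown 24-30 h to about 90% confluency) exposed to graded compound concentrations for 72 h at 37 C. Read by formaldehyde fixation, 0.1% crystal violet staining and absorbance at 570 nm. CC50 = concentration reducing viability to 50% of control. Triplicate, repeated at least twice.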

## Cc1cc(=O)oc2c1ccc1oc(C(=O)c3cccs3)c(-c3ccccc3)c12
[1]
  IC50: 40 nM
[2]
  Activity: inactive
[3]
  Activity: Active
[4]
  Activity: 50%
[5]
  Activity: Active
[6]
  Activity: Active
[7]
  IC50: 90 nM
[8]
  Activity: Active
[9]
  IC50: 90 nM
[10]
  IC50: 90 nM
[11]
  IC50: 70 nM
[12]
  Activity: inactive
[13]
  Activity: Active
[14]
  IC50: 150 nM
[15]
  CC50 at 72 h: > 25000 nM
